The record followed here is ChEMBL document CHEMBL4316604, “Discovery of Isaindigotone Derivatives as Novel Bloom's Syndrome Protein (BLM) Helicase Inhibitors That Disrupt the BLM/DNA Interactions and Regulate the Homologous Recombination Repair” (J Med Chem, 2019).

Molecules are shown by their SMILES. Activity calls are given as the source filed them. The rule behind the calls is not given here.

Experiment [1] addresses T1, RecQ-like DNA helicase BLM (Homo sapiens, UniProt P54132). As to the kind of experiment: Inhibition of His-tagged BLM (unknown origin) expressed in Escherichia coli BL21 (DE3) assessed as reduction in BLM helicase unwinding activity at 50 uM using 5'-biotin labeled forked-DNA as substrate after 1 hr by PAGE analysis. A digest of the protocol:
(§1)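 BLM642-1296 (His-tagged, E. coli BL21(DE3)) preincubated with ligand (1.0, 10, 50 μM; ≤1% DMSO) for 1 h at 4 °C. Reaction: 8 nM annealed 5′-biotin duplex forked DNA, 32 nM BLM, 2 mM ATP, 0.1% BSA, 1 h.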

Experiment [2] addresses T1, RecQ-like DNA helicase BLM. As to the kind of experiment: Inhibition of His-tagged BLM (unknown origin) expressed in Escherichia coli BL21 (DE3) assessed as reduction in BLM helicase unwinding activity at 10 uM using 5'-biotin labeled forked-DNA as substrate after 1 hr by PAGE analysis. A digest of the protocol:
as §1

Experiment [3] deals with T1, RecQ-like DNA helicase BLM. As to the kind of experiment: Inhibition of His-tagged BLM (unknown origin) expressed in Escherichia coli BL21 (DE3) assessed as reduction in BLM helicase unwinding activity at 1 uM using 5'-biotin labeled forked-DNA as substrate after 1 hr by PAGE analysis. A digest of the protocol: as §1
Experiment [4] addresses T1, RecQ-like DNA helicase BLM. To be noted: 50 uM.
The target in experiment [5] is T1, RecQ-like DNA helicase BLM. Put plainly: Inhibition of BLM in human HCT116 cells assessed as induction of HRR up-regulation after 24 hrs by GFP-based flow cytometry. In kind it is cell-based. A digest of the protocol:
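HCT116 cells (2×10^5) co-transfected with DR-GFP HRR reporter and I-SceI plasmid; 24 h later treated with 0–2 μM ligand (reference 0–50 μM); BLM siRNA knockdown where stated. GFP-positive cells counted by flow cytometry and normalised to untreated; triplicate, mean ± SD.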

T1 sequence (P54132 whole entry): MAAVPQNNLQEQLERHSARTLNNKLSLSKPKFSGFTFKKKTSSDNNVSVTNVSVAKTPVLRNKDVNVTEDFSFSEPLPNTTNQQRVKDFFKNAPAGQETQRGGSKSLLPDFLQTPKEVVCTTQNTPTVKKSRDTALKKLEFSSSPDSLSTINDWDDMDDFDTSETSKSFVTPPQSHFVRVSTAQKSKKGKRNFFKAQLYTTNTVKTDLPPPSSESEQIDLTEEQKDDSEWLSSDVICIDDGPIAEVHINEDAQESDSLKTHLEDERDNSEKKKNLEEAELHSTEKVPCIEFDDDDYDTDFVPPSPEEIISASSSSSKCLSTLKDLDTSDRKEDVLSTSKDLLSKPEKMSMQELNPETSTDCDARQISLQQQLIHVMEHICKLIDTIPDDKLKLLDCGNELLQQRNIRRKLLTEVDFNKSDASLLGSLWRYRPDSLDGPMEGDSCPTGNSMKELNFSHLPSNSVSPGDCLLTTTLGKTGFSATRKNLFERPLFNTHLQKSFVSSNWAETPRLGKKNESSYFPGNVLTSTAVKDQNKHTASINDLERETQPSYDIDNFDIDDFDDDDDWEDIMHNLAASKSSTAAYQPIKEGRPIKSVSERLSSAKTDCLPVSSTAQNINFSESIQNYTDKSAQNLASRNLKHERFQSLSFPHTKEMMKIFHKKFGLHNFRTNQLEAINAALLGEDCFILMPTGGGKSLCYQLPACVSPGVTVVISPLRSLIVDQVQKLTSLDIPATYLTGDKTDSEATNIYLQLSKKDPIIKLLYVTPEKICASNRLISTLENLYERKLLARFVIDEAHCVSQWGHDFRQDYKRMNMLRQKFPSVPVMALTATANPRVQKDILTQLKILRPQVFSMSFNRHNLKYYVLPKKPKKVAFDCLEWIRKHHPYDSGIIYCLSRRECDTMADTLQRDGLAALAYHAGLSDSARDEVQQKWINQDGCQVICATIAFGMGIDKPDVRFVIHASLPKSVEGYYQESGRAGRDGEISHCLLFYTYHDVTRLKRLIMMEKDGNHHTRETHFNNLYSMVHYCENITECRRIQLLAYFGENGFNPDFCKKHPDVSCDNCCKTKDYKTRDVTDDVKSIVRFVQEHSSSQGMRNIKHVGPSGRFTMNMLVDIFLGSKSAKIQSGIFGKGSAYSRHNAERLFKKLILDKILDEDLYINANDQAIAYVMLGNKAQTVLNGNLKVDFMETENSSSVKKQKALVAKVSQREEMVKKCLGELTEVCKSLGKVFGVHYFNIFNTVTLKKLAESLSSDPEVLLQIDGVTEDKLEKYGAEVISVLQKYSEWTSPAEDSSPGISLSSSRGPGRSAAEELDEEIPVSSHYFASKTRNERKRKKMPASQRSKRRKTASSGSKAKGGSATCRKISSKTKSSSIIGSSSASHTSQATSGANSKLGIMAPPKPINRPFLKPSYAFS

For the molecule `CCN(CC)CCCNc1cc2nc3n(c(=O)c2cc1F)CC/C3=C\c1ccc(C(C)(C)C)cc1`, the inhibition entry in experiment [1], in experiment [2] and in experiment [3] was “Active” in each case.
Take `CCN(CC)CCCNc1cc2nc3n(c(=O)c2cc1F)CC/C3=C\c1ccc(C(F)(F)F)cc1`: the inhibition result in experiment [1], in experiment [2] and in experiment [3] was “Active” in each case.
As for `CCN(CC)CCCNc1cc2nc3n(c(=O)c2cc1F)CC/C3=C\c1ccc(CC(C)C)cc1`, the inhibition entry in experiment [1], in experiment [2] and in experiment [3] was “Active” each time.
Turning to `O=C(Nc1ccc(F)c(C(F)(F)F)c1)Nc1nnc(-c2ccncc2)s1`, the inhibition entry in experiment [1], in experiment [2] and in experiment [3] was “Active” throughout. Further, the inhibition entry in experiment [4] is “inactive”. In experiment [5], the EC was 50 µM.
